Rev-erbA mod: Rev-erb alpha (human) modulation; P20393; Rev-erbα–FITC-DNA binding, fluorescence polarization, 90 min; activity, % at 10 µM; 0.79% of 370,000 active;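 active means activity above about 14%, limit read from the data; passing the limit was not always enough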
bovine MsrA act: activates bovine MsrA enzyme. purified bovine MsrA, absorbance read-out. AID 602163. 0.3% of 360,000 active. activation, % at 10.6 µM; in the data active means activation above about 7.5%
sPLA2-III inh: Inhibits HGIII-sPLA2 liposome hydrolysis, primary screen; QFRET BODIPY PC-A2 liposome hydrolysis, fluorescence; inhibition, % at 12.2 µM; 0.56% of 370,000 active; AID 743126;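 active means inhibition above mean plus 3 SD of compounds lying within the high and low control bounds, cut at about 19% in these data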
Target sequence (Q9NZ20 whole entry, looked up): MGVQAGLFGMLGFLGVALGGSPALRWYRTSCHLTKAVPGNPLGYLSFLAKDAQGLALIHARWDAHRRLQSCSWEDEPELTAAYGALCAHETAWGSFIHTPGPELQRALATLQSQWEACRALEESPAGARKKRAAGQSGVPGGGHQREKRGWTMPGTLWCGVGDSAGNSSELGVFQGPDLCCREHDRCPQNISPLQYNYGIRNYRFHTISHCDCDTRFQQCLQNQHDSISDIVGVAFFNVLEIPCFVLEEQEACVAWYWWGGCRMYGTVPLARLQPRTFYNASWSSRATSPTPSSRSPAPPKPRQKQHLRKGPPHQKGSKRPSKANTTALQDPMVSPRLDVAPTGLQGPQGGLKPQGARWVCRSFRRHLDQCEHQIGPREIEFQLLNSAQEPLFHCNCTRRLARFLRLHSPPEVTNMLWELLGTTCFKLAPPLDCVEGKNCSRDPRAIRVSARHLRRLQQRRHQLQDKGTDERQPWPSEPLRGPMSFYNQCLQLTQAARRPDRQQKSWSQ
ARFGAP1 inh: rat ARFGAP1 inhibition. AID 651572. Arfgap1-stimulated ARF1 GTP hydrolysis, GDP FP detection. inhibition, % at 16.5 µM. 0.26% of 360,000 active;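 active means inhibition above a per-plate limit, mean inhibition of low control wells plus 3 SD, cut at about 25% in these data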
Target sequence (Q62848 1-136 limits assumed): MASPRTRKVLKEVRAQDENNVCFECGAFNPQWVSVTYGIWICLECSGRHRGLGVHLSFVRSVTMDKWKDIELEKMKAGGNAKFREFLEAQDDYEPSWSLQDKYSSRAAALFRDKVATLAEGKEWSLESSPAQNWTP
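material = rat Arfgap1 catalytic domain, aa 1-136 | also added = human ARF1(Δ1-17)-GTP substrate | compound dosing = one concentration, 16.5 µM, DMSO 1.26% | times = GTP hydrolysis reaction 2 h at 25 °C | measured by = FP, GDP Alexa 633 tracer displaced from anti-GDP antibody, 620/688 nm | evaluation = percent inhibition of Arfgap1-stimulated GTP hydrolysis | replication = single well per compound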
MsrA inhibitor: inhibitors of bovine MsrA. purified bovine MsrA, absorbance read-out. inhibition, % at 15.5 µM. 0.75% of 360,000 active; in the data active means inhibition above about 4.5%
ASAP1 inh: ASAP1 ArfGAP inhibition | AID 624377 | ASAP1-stimulated ARF1 GTP hydrolysis, GDP FP detection | inhibition, % at 16.5 µM | Q9ULH1 | 0.19% of 360,000 active; in the data active means inhibition above about 25%
hGIII sPLA2 conf: human GIII-sPLA2 inhibition, confirmation; shares compounds with sPLA2-III inh; recombinant hGIII-sPLA2, BODIPY PC-A2 QFRET fluorescence; inhibition, % at 12.2 µM; 34% of 2,000 active;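 active means mean inhibition across triplicates above the hit cutoff set in the earlier primary screen, cut at about 19% in these data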
535nm interf: 535nm fluorescence interference, HGIII-sPLA2 counter-screen | shares compounds with sPLA2-III inh | BODIPY FL product fluorescence interference, QFRET | inhibition, % at 12.2 µM | 8.5% of 2,000 active | AID 743282;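 active means average inhibition above the solvent-only control mean plus 3 SD, cut at about 6% in these data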
BODIPY interf DR: counter-screen for HGIII-sPLA2 inhibitors: 535nm fluorescence interference, dose response | IC50, µM | AID 743455 | shares compounds with sPLA2-III inh | 240 tested, under 10 active | BODIPY FL product fluorescence interference, cell-free;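 active means IC50 at or below 10 µM; inactive means IC50 above 10 µM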
A number is an active result; 0 = inactive; - = not tested or not shown. Most compounds without a hit are left out; they make up all but 2.7% or so of the library.

SMILES | Rev-erbA mod | bovine MsrA act | sPLA2-III inh | ARFGAP1 inh | MsrA inhibitor | ASAP1 inh | hGIII sPLA2 conf | 535nm interf | others
N#C/C=C/C(=C\Nc1ccc(Cl)cc1)S(=O)(=O)c1ccccc1 | 0 | 0 | 0 | 0 | 0 | 0 | - | -
CCn1c2ccccc2c2cc(NC(=O)N3CCCCC3)ccc21 | 0 | 0 | 0 | 0 | 0 | 0 | - | -
CCCCCOc1ccc(Br)cc1CSC(=N)N | 0 | 0 | 28.7 | 0 | 0 | 0 | 21.4 | 0
O=C(Nc1nnc(SCC(=O)N2CCCc3ccccc32)s1)c1ccc2ccccc2c1 | 0 | 0 | 20 | 0 | 0 | 0 | 0 | 0
O=C(/C=C/c1ccc2c(c1)OCO2)NCc1ccco1 | 0 | 0 | 19.9 | 0 | 0 | 0 | 0 | 0
Oc1ccccc1/C=N/NC(=S)NC1CC2CCC1C2 (stereo not drawn) | 0 | 0 | 28.3 | 0 | 0 | 0 | 0 | 7.3
Oc1c(C(Nc2nccs2)c2ccc(C(F)(F)F)cc2)ccc2cccnc12 (stereo not drawn) | 0 | 0 | 40 | 0 | 0 | 0 | 23 | 0
CC(C)Nc1nc(NC(N)=S)nc(NC(C)C)n1 | 0 | 0 | 21.6 | 0 | 0 | 0 | 20.2 | 0
Cc1ccc(Cn2nnc3c2-c2ccccc2S(=O)(=O)N(C2CC2)C3)cc1 | 0 | - | 0 | - | - | - | - | -
CCCC[n+]1c2ccccc2cc2ccccc21 | 0 | 0 | 40 | 0 | 0 | 0 | 52 | 0 | BODIPY interf DR=0
CC(C)CNS(=O)(=O)CC1NCc2cc3c(cc21)OCO3 (stereo not drawn) | 0 | - | 0 | - | - | - | - | -
S=C(NCC1CCCCC1)Nc1cccnc1 | 0 | 0 | 23 | 0 | 0 | 0 | 0 | 0
COc1ccc(C(=O)NC(Oc2ccccc2)C(Cl)(Cl)Cl)cc1 (stereo not drawn) | 0 | 0 | 21 | 0 | 0 | 0 | 0 | 0
O=C(CSc1nnc(-c2ccccc2)n1-c1ccc(Cl)cc1)NNC(=S)Nc1ccccc1 | 0 | 0 | 26.2 | 0 | 0 | 0 | 38.5 | 0 | BODIPY interf DR=0
C/C(C=NNC(=O)CSc1nnc(-c2ccc(Cl)cc2)n1-c1ccc(C)cc1)=C\c1ccccc1 | 0 | - | 0 | - | - | - | - | -
c1ccc(-c2cccc(CNc3nc(-c4ccccn4)nnc3-c3ccccc3)c2)cc1 | 0 | - | 25.4 | - | - | - | 0 | 0
CSc1ccc(CN2CCC2(C)C(=O)Nc2ccc3c(c2)OCO3)cc1 (stereo not drawn) | 0 | 0 | 0 | 0 | 0 | 0 | - | -
O=C(O)c1cc(O)ccc1N=Nc1ccccc1 | 0 | 0 | 20.4 | 0 | 4.6 | 0 | 0 | 0
COC(=O)C1CN(C2CC2)CCS(=O)(=O)N1Cc1cn(Cc2ccccc2)nn1 (stereo not drawn) | 0 | - | 0 | - | - | - | - | -
COC(=O)C1CN(C2CCCC2)CCS(=O)(=O)N1Cc1ccc(Cl)cc1 (stereo not drawn) | 0 | - | 0 | - | - | - | - | -
COc1cc(CNn2c(C)n[nH]c2=S)cc(Cl)c1OCC(=O)NC(C)(C)C | 0 | 0 | 28.9 | 0 | 0 | 0 | 25.3 | 0
Cc1cc(N2CCN(c3ccccc3)CC2)n2ncnc2n1 | 0 | 0 | 93 | 0 | 0 | 0 | 0 | 0
CP(C)(=O)CCP(=O)(c1ccccc1)c1ccccc1 | 0 | 0 | 19 | 0 | 0 | 0 | 0 | 0
CCOc1ccccc1C(=O)NN1C(=O)C2CCCCC2C1=O (stereo not drawn) | 0 | 0 | 22 | 0 | 0 | 0 | 0 | 0
COC(=O)[C@]12C[C@H](CC(=O)N3CCN(C(=O)C4CC4)CC3)C(=O)N(CCc3ccc(OC)c(OC)c3)C1=C[C@H](C(C)(C)C)O[C@@H]2C | 0 | - | 0 | - | - | - | - | -
SMILES | Rev-erbA mod | bovine MsrA act | sPLA2-III inh | ARFGAP1 inh | MsrA inhibitor | ASAP1 inh | hGIII sPLA2 conf | 535nm interf | others
CCn1c(CSCc2ccc(Cl)cc2)n[nH]c1=S | 0 | 0 | 19.2 | 0 | 0 | 0 | 25.6 | 0
O=C(NCCCc1ccccc1)c1cccc(NC(=O)C2CCCCC2)c1 | 0 | 0 | 0 | 0 | 0 | 0 | - | -
O=C1CCC[C@H]2C[C@H](NCc3ccc(F)cc3)CC[C@]23CCCN13 | 0 | - | 0 | - | - | - | - | -
CCCCSc1nnc(-c2ccc(C)cc2)c2ccccc12 | 0 | 0 | 24.3 | 0 | 0 | 0 | 0 | 0
CCCCn1c(N)c(N(CCOC)C(=O)C2CCN(S(=O)(=O)c3ccc(C)cc3)CC2)c(=O)[nH]c1=O | 0 | 0 | 21.7 | 0 | 0 | 0 | 0 | 0
Cc1ccc(-c2nc3c(c(=O)[nH]c(=O)n3Cc3ccccc3)n2Cc2ccccc2)o1 | 0 | 0 | 0 | 0 | 0 | 0 | - | -
O=C(NC1=NCCS1)c1sc2cc(F)ccc2c1Cl | 0 | 0 | 0 | 0 | 0 | 0 | - | -
CCOC(=O)c1c(C)[nH]c(C(=O)N/N=C/c2cc([N+](=O)[O-])ccc2O)c1C | 0 | 0 | 23.8 | 0 | 0 | 0 | 0 | 6.1
COC(=O)C1=CN(c2ccc(C)cc2)C(N)=C(C#N)C1c1ccccc1F (stereo not drawn) | 0 | - | 0 | 0 | 0 | 0 | - | -
CCOC(=O)C1CCCN(C(=O)c2cc3ncc(Br)cn3n2)C1 (stereo not drawn) | 0 | 0 | 21.4 | 0 | 0 | 0 | 0 | 0
S=c1[nH]nc(-c2ccc(Cl)cc2)n1-c1ccc2c(c1)OCCO2 | 0 | 0 | 21 | 0 | 0 | 0 | 32 | 0 | BODIPY interf DR=0
CC(C)Oc1ccc(CC2CCC(=O)N(C)C2=O)cc1 (stereo not drawn) | 0 | 0 | 20.6 | 0 | 0 | 0 | 0 | 0
O=C(CNc1ccc2ccccc2c1)N/N=C/c1ccncc1 | 0 | 0 | 19.8 | 0 | 0 | 0 | 0 | 0
Cc1cc2nc(C)c(=O)n(C)c2cc1C | 0 | 0 | 23 | 0 | 0 | 0 | 0 | 0
CC(C)CNC(=O)CN(C)S(=O)(=O)c1ccc(F)cc1 | 0 | 0 | 22 | 0 | 0 | 0 | 0 | 0
O=C(N/N=C/c1ccc2c(c1)OCO2)c1cccc(NC(=O)c2ccccc2Cl)c1 | 0 | 0 | 0 | 0 | 0 | 0 | - | -
Nc1nc2c(c(=O)[nH]1)N(C=O)C(CNc1ccc(C(=O)N[C@@H](CCC(=O)O)C(=O)O)cc1)CN2 (stereo partly drawn) | 0 | - | - | - | - | - | - | -
Nc1nonc1-n1nnc(C(=O)N/N=C/c2ccc(F)cc2)c1-c1ccc2c(c1)OCO2 | 0 | 0 | 0 | 0 | 0 | 0 | - | -
COc1cc(OC)c(CN2CCCN(C)CC2)cc1Br | 0 | 0 | 0 | 0 | 0 | 0 | - | -
CC1(c2nnnn2Cc2ccccc2)CCC(=O)N1CC1CCCCC1 (stereo not drawn) | 0 | 0 | 0 | 0 | 0 | 0 | - | -
CN(C)CC(=O)N[C@H]1C[C@@H]2O[C@@H](CO)CC[C@@H]2O[C@@H]1CCc1ccc(C2=CCCCC2)cc1 | 0 | - | 0 | - | - | - | - | -
CCOC(=O)[C@]12CCCCC/C=C\1N(Cc1ccc(OC)cc1)C(=O)[C@H]2CC(=O)N1CCCC1 | 0 | - | 0 | - | - | - | - | -
CCCCCC(=O)N1C[C@@H](n2cc(C3CC3)nn2)[C@H](O)C[C@@H]1c1ccc(Cl)cc1 | 0 | 0 | 0 | 0 | 0 | 0 | - | -
CC(C)C[C@@H]1COc2cc(N3CCCC3)ccc2S(=O)(=O)N1 | 0 | - | 20.6 | 0 | 0 | 0 | 0 | 0
